Data published in ChEMBL document CHEMBL1146134, “Synthesis and antifungal activity of 6-hydroxycinnolines” (2006).
≈ marks a conversion by molar mass, not a printed value.

What was measured:
Type in all cases: functional
[1] = test system: Cryptococcus neoformans; assay: Antifungal activity against Cryptococcus neoformans KCCM 50564
Method in brief: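 Growth inhibition measured as MIC by twofold broth dilution in modified Sabouraud dextrose broth. Inoculum near 1 × 10⁵ cells/mL. Final agent concentrations spanned 0.2 to 100. 5-Fluorocytosine was run as standard.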

[2] = test system: Pichia kudriavzevii; assay: Antifungal activity against Candida krusei KCCM 11655
Method in brief: (§1)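 Twofold broth dilution MIC in modified Sabouraud dextrose broth. Inoculum approximately 1 × 10⁵ cells/mL. Final agent concentrations ranged 0.2 to 100. Incubated at 37 °C and read after 1 day. MIC determined against 5-fluorocytosine as standard.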

[3] = test system: Candida tropicalis; assay: Antifungal activity against Candida tropicalis KCCM 50662; method in brief: as §1
[4] = test system: Candida albicans; assay: Antifungal activity against Candida albicans KCCM 50235; method in brief: as §1
[5] = test system: Aspergillus niger; assay: Antifungal activity against Aspergillus niger KCTC 1231
Method in brief: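 MIC by twofold serial dilution in modified Sabouraud dextrose broth, with roughly 1 × 10⁵ cells/mL inoculum. Final test concentrations ranged 0.2 to 100. Plates held at 37 °C and read after 2 days. 5-Fluorocytosine served as reference agent.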

SMILES	MIC [1] [µg/mL]	MIC [2] [µg/mL]	MIC [3] [µg/mL]	MIC [4] [µg/mL]	MIC [5] [µg/mL]
COC(=O)C(C#N)C1=C(Sc2ccc(C)cc2)C(=O)C(C)=C(C)C1=O (stereo not given)	50 (≈ 141 µM)	50 (≈ 141 µM)	> 50	> 50	> 50
COC(=O)c1c(N)nnc2c(C)c(C)c(O)c(Sc3ccc(C)cc3)c12	6.3 (≈ 17.1 µM)	3.2 (≈ 8.66 µM)	25 (≈ 67.7 µM)	> 50	25 (≈ 67.7 µM)
COC(=O)c1c(N)nnc2c(C)c(C)c(O)c(Sc3cccc(C)c3)c12	1.6 (≈ 4.33 µM)	> 50	> 50	> 50	> 50
COC(=O)c1c(N)nnc2c(C)c(C)c(O)c(Sc3ccc(C)c(C)c3)c12	1.6 (≈ 4.17 µM)	3.2 (≈ 8.34 µM)	25 (≈ 65.2 µM)	> 50	12.5 (≈ 32.6 µM)
COC(=O)C(C#N)C1=C(Sc2cccc(F)c2)C(=O)C(C)=C(C)C1=O (stereo not given)	50 (≈ 139 µM)	25 (≈ 69.6 µM)	50 (≈ 139 µM)	50 (≈ 139 µM)	50 (≈ 139 µM)
COC(=O)C(C#N)C1=C(Sc2ccc(C)c(C)c2)C(=O)C(C)=C(C)C1=O (stereo not given)	> 50	> 50	50 (≈ 135 µM)	50 (≈ 135 µM)	50 (≈ 135 µM)
COC(=O)c1c(N)nnc2c(C)c(C)c(O)c(Cl)c12	25 (≈ 88.7 µM)	25 (≈ 88.7 µM)	50 (≈ 177 µM)	> 50	6.3 (≈ 22.4 µM)
COC(=O)C(C#N)C1=C(Sc2ccccc2)C(=O)C(C)=C(C)C1=O (stereo not given)	12.5 (≈ 36.6 µM)	50 (≈ 146 µM)	50 (≈ 146 µM)	50 (≈ 146 µM)	50 (≈ 146 µM)
COC(=O)C(C#N)C1=C(Sc2cccc(C)c2)C(=O)C(C)=C(C)C1=O (stereo not given)	50 (≈ 141 µM)	1.6 (≈ 4.5 µM)	> 50	> 50	> 50
COC(=O)C(C#N)C1=C(Cl)C(=O)C(C)=C(C)C1=O (stereo not given)	6.3 (≈ 23.5 µM)	25 (≈ 93.4 µM)	50 (≈ 187 µM)	50 (≈ 187 µM)	25 (≈ 93.4 µM)
COC(=O)c1c(N)nnc2c(C)c(C)c(O)c(Sc3ccccc3)c12	1.6 (≈ 4.5 µM)	6.3 (≈ 17.7 µM)	25 (≈ 70.3 µM)	> 50	12.5 (≈ 35.2 µM)
COC(=O)c1c(N)nnc2c(C)c(C)c(O)c(Sc3cccc(F)c3)c12	6.3 (≈ 16.9 µM)	25 (≈ 67 µM)	50 (≈ 134 µM)	> 50	1.6 (≈ 4.28 µM)
Nc1nc(=O)[nH]cc1F [FLUCYTOSINE]	12.5 (≈ 96.8 µM)	6.3 (≈ 48.8 µM)	12.5 (≈ 96.8 µM)	6.3 (≈ 48.8 µM)	12.5 (≈ 96.8 µM)
